UPR CHOP act = apoptotic UPR (CHOP) activation | hit rate 0.34% among 330,000 | CHO-CHOP luciferase reporter, luminescence; percent of tunicamycin response over DMSO baseline | activation, % at 10 µM;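 active = at 10 µM dose, activation of 40% or more, normalized to positive control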;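 also: 100% = tunicamycin at 10 µg/mL and 0% = DMSO alone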
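measured by = luciferase luminescence | assay system = CHO-CHOP cells, stable luciferase reporter of PERK-eIF2a-CHOP signalling | amount = 500 reporter cells seeded per well | timing = 6 h compound exposure at 37 °C after overnight seeding | controls = positive tunicamycin 10 µg/mL, negative DMSO alone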
CHOP inhibitor = blocks CHOP induction under ER stress; CHO-K1 CHOP-promoter luciferase, tunicamycin-induced, 15-18 h; inhibition, % at 10 µM; hit rate 3.8% among 220,000; AID 2732;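 active = compounds that reduced the stress-induced luciferase reporter signal by more than about 70% of percent inhibition, limit read from the data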;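 also: 0% = tunicamycin plus vehicle and 100% = wells without tunicamycin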
Beta2AR agonist = activates human beta-2 adrenergic receptor causing internalization | P07550 | Am2.2-beta2AR cells, FAP receptor internalization, flow cytometry | response, % (concentration not given with the values) | hit rate 0.43% among 340,000 | AID 504454;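 active = response above a set limit, near 3 SD of response in nonfluorescent compounds, cut at about 42% in these data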
p-CIP stab down = p/CIP protein destabilization; Q05BA5; F442A p/CIP-EGFP cells, EGFP fluorescence, 16 h; decrease of EGFP signal, % at 10 µM; hit rate 0.01% among 290,000; AID 1984;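 active = EGFP signal decrease of at least 30% at 10 µM or well 3 SD below plate mean, unless failing retest; inactive = the rest, including hits failing retest or dose response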
XBP1 UPR activ = activators of adaptive arm of unfolded protein response (XBP1) | activation, % at 20 µM | CHO-XBP1 luciferase reporter, IRE1-XBP1 UPR activation, luminescence; percent of tunicamycin response, DMSO as zero | hit rate 0.33% among 330,000;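 active = versus positive control, 20 µM dose yields 30% or more activation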;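 also: 100% = tunicamycin at 10 µg/mL and 0% = DMSO only wells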
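Material: CHO-XBP1 cells stably carrying IRE1-XBP1-driven luciferase reporter / Amount: 1000 cells per well / Compound: 20 µM, 1% DMSO / Times: 6 h treatment, 37 °C / Detection: luciferase luminescence / Measure: % activation of reporter signal versus tunicamycin and DMSO controls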
Dynein transport = dynein cargo transport inhibition; hit rate 0.47% among 220,000; z-score, hits read low; 3617.4 mouse cells, GR-EGFP nuclear translocation imaging; test concentration mostly 20 µM; stimulated with dexamethasone, 1 µM; stronger effect = lower value;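 active = plate z-score of nuclear minus cytoplasmic receptor signal below a set negative limit, without overly bright fluorescence or cell loss, cut at about -3.5 in these data, passing the limit was not always enough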;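 also: z-score of nuclear minus cytoplasmic ring GR-EGFP intensity difference per well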
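Buffer or medium: tetracycline-free induction medium containing charcoal-stripped FBS / Reagent: dexamethasone agonist, 1.0 µM final, for 30 min / Technique: automated 10x imaging of fixed Hoechst-stained cells / Times: induction 48 h, compound 1 h, agonist 30 min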
Active calls of the source: *. Shown is part of a subset that was picked to be rich in hits.

How did Cn1cc(S(=O)(=O)Cc2ccc(F)cc2)c2ccccc21 do in these assays?
UPR CHOP act: 3; Beta2AR agonist: -8; p-CIP stab down: 0; XBP1 UPR activ: 2

Results for CC(C)[C@H](NS(=O)(=O)c1ccccc1)C(=O)OCC(=O)NCc1ccc2c(c1)OCO2 ?
UPR CHOP act: -3; Beta2AR agonist: -3; XBP1 UPR activ: -3

What do the screens show for `CCOC(=O)CNc1nc(C(C)(C)C)nc2c1nnn2Cc1ccccc1Cl`?
UPR CHOP act: -1; CHOP inhibitor: 81*; Beta2AR agonist: 0; p-CIP stab down: -10; XBP1 UPR activ: 1; Dynein transport: 0.5

How did CCN(CC)C(C)C#CCC(c1ccccc1)c1ccccc1 (stereo unspecified) do in these assays?
CHOP inhibitor: 19; p-CIP stab down: -11; Dynein transport: 0.61

What do the screens show for `O=[N+]([O-])c1cc(C(F)(F)F)ccc1NCCCCNS(=O)(=O)c1ccc2ccccc2c1`?
UPR CHOP act: -1; CHOP inhibitor: 83*; Beta2AR agonist: 4; p-CIP stab down: -23; XBP1 UPR activ: -3; Dynein transport: 0.29

How did O=C1c2ccccc2C(=O)C1c1ccc(Cl)cc1 do in these assays?
UPR CHOP act: 2; Beta2AR agonist: 2; p-CIP stab down: 12; XBP1 UPR activ: 0

How did CC(C)N=C(NS(=O)(=O)c1ccc(Br)cc1)c1ccc(Cl)cc1 do in these assays?
UPR CHOP act: 0; CHOP inhibitor: 10; Beta2AR agonist: -6; p-CIP stab down: -19; XBP1 UPR activ: -6; Dynein transport: -2

What do the screens show for `CC(C)CCCCCCNC(=S)Nc1ccc(S(=O)(=O)N2CCOCC2)cc1`?
UPR CHOP act: -1; CHOP inhibitor: 76*; Beta2AR agonist: -2; p-CIP stab down: 5; XBP1 UPR activ: 4; Dynein transport: -0.42

How did Cc1ccc(C(=O)c2cccc(N)c2)cc1C do in these assays?
UPR CHOP act: -7; CHOP inhibitor: 79*; Beta2AR agonist: 6; p-CIP stab down: 2; XBP1 UPR activ: -6; Dynein transport: 1.6

How did CCN(CC)CCOc1ccc(/C(=C(\Cl)c2ccccc2)c2ccccc2)cc1 do in these assays?
UPR CHOP act: 4; Beta2AR agonist: 60*; XBP1 UPR activ: 2

How did COc1cc(NC(=O)c2cc3ccccc3cc2O)c(OC)cc1Cl do in these assays?
UPR CHOP act: 10; CHOP inhibitor: 83*; Beta2AR agonist: 21; p-CIP stab down: -5; XBP1 UPR activ: 13; Dynein transport: 0.098

Results for O=S(=O)(c1cccc2nonc12)N1CCN(c2ccccc2F)CC1 ?
UPR CHOP act: 0; CHOP inhibitor: 16; Beta2AR agonist: 0; p-CIP stab down: 0; XBP1 UPR activ: -5; Dynein transport: -0.28

How did CCCCn1c(NC(=O)c2ccc(F)cc2)c(C#N)c2nc3ccccc3nc21 do in these assays?
UPR CHOP act: 2; XBP1 UPR activ: 96*

How did CCN1CCN(Cc2ccc(NC(=O)c3ccc(C)c(NC(=O)C(=O)c4c[nH]c5ccccc45)c3)cc2C(F)(F)F)CC1 do in these assays?
UPR CHOP act: 25; CHOP inhibitor: 92*; Beta2AR agonist: 50*; p-CIP stab down: -7; XBP1 UPR activ: 17; Dynein transport: -0.18

What do the screens show for `COc1ccc(N=C2NC(=O)/C(=C\C=C\c3ccccc3)S2)cc1`?
UPR CHOP act: 0; CHOP inhibitor: 65; Beta2AR agonist: 3; p-CIP stab down: -11; XBP1 UPR activ: -3; Dynein transport: 1.1

Results for Cc1ccc(-c2nnn(CC(=O)N3CCCc4ccccc43)n2)cc1 ?
UPR CHOP act: 0; CHOP inhibitor: 84*; Beta2AR agonist: -2; p-CIP stab down: 4; XBP1 UPR activ: -1; Dynein transport: 0.9

How did O=C(O)CCCN1C(=O)/C(=C/c2cn(-c3ccccc3)nc2-c2cccs2)SC1=S do in these assays?
CHOP inhibitor: 85*; Beta2AR agonist: -1; p-CIP stab down: 16; Dynein transport: 0.51

Results for CC(=O)c1cc(-c2ccccc2)n(CC(=O)Nc2cc(C)cc(C)c2)c1C ?
UPR CHOP act: 0; CHOP inhibitor: 94*; Beta2AR agonist: 7; p-CIP stab down: 4; XBP1 UPR activ: -2; Dynein transport: -0.44

Results for Cc1cc2cc(CCNC(=O)c3ccc(S(=O)(=O)N4CCOCC4)cc3)c(=O)[nH]c2cc1C ?
UPR CHOP act: -3; CHOP inhibitor: 71*; Beta2AR agonist: 15; p-CIP stab down: -2; XBP1 UPR activ: -2; Dynein transport: -0.044

What do the screens show for `C/C(=N\NC(N)=S)c1ccccc1`?
UPR CHOP act: -1; CHOP inhibitor: 0; Beta2AR agonist: -7; p-CIP stab down: -28; XBP1 UPR activ: -2; Dynein transport: -0.68

What do the screens show for `O=C1COc2ccc(-c3csc(=Nc4ccc(OC(F)F)cc4)n3CC3CCCO3)cc2N1` (stereo unspecified)?
UPR CHOP act: -2; CHOP inhibitor: 78*; Beta2AR agonist: 5; p-CIP stab down: -9; XBP1 UPR activ: -1; Dynein transport: -0.57

Results for CCCOc1ccc(/C=N/Nc2cccc([N+](=O)[O-])c2)c(O)c1 ?
UPR CHOP act: 5; CHOP inhibitor: 74*; Beta2AR agonist: 7; p-CIP stab down: -8; XBP1 UPR activ: 4; Dynein transport: -0.24

How did Cc1nnsc1S(=O)c1ccc(Cl)c(Cl)c1 (stereo unspecified) do in these assays?
UPR CHOP act: 15; Beta2AR agonist: -10; p-CIP stab down: -8; XBP1 UPR activ: -8

How did Cc1cc(C)n(-c2ccc(C(=O)Nc3nc4ccccc4s3)cc2)n1 do in these assays?
UPR CHOP act: 5; CHOP inhibitor: 90*; Beta2AR agonist: -2; p-CIP stab down: -8; XBP1 UPR activ: 7; Dynein transport: -0.29

What do the screens show for `CN1CCN(S(=O)(=O)c2ccc(NC(=O)c3ccc(Br)s3)cc2)CC1`?
UPR CHOP act: 5; CHOP inhibitor: 24; Beta2AR agonist: 0; p-CIP stab down: 0; XBP1 UPR activ: 3; Dynein transport: -0.93

How did COc1ccc2c(-c3ccccc3)cc(SCC(=O)NC(N)=O)nc2c1 do in these assays?
UPR CHOP act: -2; CHOP inhibitor: 77*; Beta2AR agonist: -1; p-CIP stab down: -33; XBP1 UPR activ: -1; Dynein transport: -0.85

Assay outcomes deposited in PubChem BioAssay by several laboratories.
